For four compounds, Activity, SP and Change in amplitude response results are on record in ChEMBL document CHEMBL1123529, “Analogues of substance P. Peptides containing D-amino acid residues in various positions of substance P and displaying agonist or receptor selective antagonist effects” (1986).

The target of assay [1] is Substance-P receptor (Cavia porcellus) (UniProt P30547). Nature of the assay: Antagonistic activity against Substance P receptor in guinea pig ileum at concentration of 14 uM. The format is functional, tissue-based. The method, boiled down:
(§1)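 Distal ileum from Dunkin-Hartley guinea pigs (300-350 g, both sexes) in a Krebs organ bath at 37 °C, gassed with 95% O2/5% CO2. Agonist (SP or SP(6-11)) dose-response curves run on a 3-min cycle with 1-min contact, with and without antagonist. Dose ratio = agonist EC50 with antagonist / EC50 alone. At least two preparations per compound; ratios below 2 taken as insignificant.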

The target is the same in assay [2]. In words: Antagonistic activity against Substance P(6-11) receptor in guinea pig ileum at concentration of 14 uM. Format: functional, tissue-based. The method, boiled down:
as §1

Assay [3] has the same target. In words: Evaluated in vitro for percent agonist activity in guinea pig ileum (substance P receptor). The format is functional, tissue-based.
The target is the same in assay [4]. In words: Antagonistic activity against Substance P receptor in guinea pig ileum at concentration of 100 uM. Format: functional, tissue-based. The method, boiled down:
as §1

For assay [5] the target is unchanged. Nature of the assay: Antagonistic activity against Substance P(6-11) receptor in guinea pig ileum at concentration of 100 uM. The format is functional, tissue-based. The method, boiled down: as §1
The target is the same in assay [6]. In words: Antagonistic activity against Substance P(6-11) receptor in guinea pig ileum at concentration of 10 uM. Format: functional, tissue-based. The method, boiled down: as §1
For assay [7] the target is unchanged. In words: Antagonistic activity against Substance P(6-11) receptor in guinea pig ileum at concentration of 1 uM. Format: functional, tissue-based. The method, boiled down:
as §1

Assay [8] has the same target. In words: Antagonistic activity against Substance P in guinea pig ileum at concentration of 1 uM. The format is functional, tissue-based. In short, it runs like this:
as §1

The target is the same in assay [9]. In words: Antagonistic activity against Substance P in guinea pig ileum at concentration of 10 uM. The format is functional, tissue-based. The method, boiled down:
as §1

Assay [10] shares this target. Nature of the assay: Antagonistic activity against Substance P receptor in guinea pig ileum at concentration of 5 uM. Format: functional, tissue-based. In short, it runs like this: as §1
Assay [11] deals with Substance-P receptor (Rattus norvegicus) (UniProt P14600). In words: Antagonistic activity against Substance P(6-11) receptor in rat spinal cord at concentration of 5 uM.
Sequence of Substance-P receptor (Rattus norvegicus) (P14600 whole entry, looked up): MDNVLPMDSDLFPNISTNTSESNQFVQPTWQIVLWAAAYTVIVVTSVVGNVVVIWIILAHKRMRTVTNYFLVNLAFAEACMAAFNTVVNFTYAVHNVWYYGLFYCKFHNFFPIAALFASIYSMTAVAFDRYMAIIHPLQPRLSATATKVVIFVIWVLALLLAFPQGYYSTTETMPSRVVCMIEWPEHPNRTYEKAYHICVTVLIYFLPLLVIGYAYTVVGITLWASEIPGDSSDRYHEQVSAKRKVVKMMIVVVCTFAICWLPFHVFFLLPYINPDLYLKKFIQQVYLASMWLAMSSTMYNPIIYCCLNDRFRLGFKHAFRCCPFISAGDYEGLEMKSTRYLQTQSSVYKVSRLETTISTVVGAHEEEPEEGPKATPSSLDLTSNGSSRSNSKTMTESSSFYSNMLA
Assay [12] shares this target. Nature of the assay: Antagonistic activity against Substance P receptor in rat spinal cord at concentration of 5 uM.
Assay [13] deals with Substance-P receptor (Cavia porcellus) (UniProt P30547). Nature of the assay: Antagonistic activity against Substance P(6-11) receptor in guinea pig ileum at concentration of 5 uM. The format is functional, tissue-based. The method, boiled down:
as §1

In assay [14] the target is Substance-P receptor (Rattus norvegicus) (UniProt P14600). Nature of the assay: Antagonistic activity against Substance P(6-11) receptor in rat spinal cord at concentration of 50 uM.
Assay [15] in a line: In vitro antagonistic activity against Substance P on guinea pig ileum at concentration of 10 uM. Format: functional, Cavia porcellus. The method, boiled down: (§2)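 Dose-response curves used a 3-min cycle with 1-min contact and washout, with SP or SP(6-11)-hexapeptide as agonist. Dose ratio is the agonist EC50 with antagonist divided by the EC50 alone. At least two preparations per compound; ratios under 2 were considered insignificant.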

Assay [16] has as its target Metabotropic glutamate receptor 3 (Rattus norvegicus) (UniProt P31422). In words: Antagonistic activity against Glutamate receptor in rat spinal cord at concentration of 5 uM. The format is functional, tissue-based. The method, boiled down:
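Neonatal hemisectioned spinal cord from Wistar rats (Alderley Park strain, 2-7 days old), anaesthetised with intraperitoneal urethane (25% w/v, […]) and then decapitated. Cord superfused with oxygenated medium at 1 mL/min. Agonist (SP, SP(6-11), glutamate or carbachol) applied as 2-mL doses in the superfusate. Antagonist superfused for at least 15 min before agonists were retested. Read-out: % change in ventral root–cord DC potential response amplitude.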

The target of assay [17] is Substance-P receptor (Rattus norvegicus) (UniProt P14600). Nature of the assay: Antagonistic activity against Substance P receptor in rat spinal cord at concentration of 50 uM.
Assay [18] can be described thus: In vitro antagonistic activity against Substance P(6-11) in guinea pig ileum at concentration of 10 uM. Format: functional, Cavia porcellus. The method, boiled down: as §2

SMILES strings stand for the structures.

Sequence of Substance-P receptor (Cavia porcellus) (P30547 whole entry): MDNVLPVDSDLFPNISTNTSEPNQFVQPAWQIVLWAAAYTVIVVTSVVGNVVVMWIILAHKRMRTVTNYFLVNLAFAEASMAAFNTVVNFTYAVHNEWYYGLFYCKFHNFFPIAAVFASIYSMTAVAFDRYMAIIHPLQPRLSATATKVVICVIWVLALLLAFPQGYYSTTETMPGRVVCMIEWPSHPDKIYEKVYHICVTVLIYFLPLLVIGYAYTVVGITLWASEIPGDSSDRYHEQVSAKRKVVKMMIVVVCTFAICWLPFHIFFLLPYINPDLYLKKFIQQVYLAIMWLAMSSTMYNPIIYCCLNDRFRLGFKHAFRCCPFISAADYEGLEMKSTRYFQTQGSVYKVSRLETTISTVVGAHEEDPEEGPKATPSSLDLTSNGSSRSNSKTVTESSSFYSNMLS
Sequence of Metabotropic glutamate receptor 3 (Rattus norvegicus) (P31422 23-879 limits assumed): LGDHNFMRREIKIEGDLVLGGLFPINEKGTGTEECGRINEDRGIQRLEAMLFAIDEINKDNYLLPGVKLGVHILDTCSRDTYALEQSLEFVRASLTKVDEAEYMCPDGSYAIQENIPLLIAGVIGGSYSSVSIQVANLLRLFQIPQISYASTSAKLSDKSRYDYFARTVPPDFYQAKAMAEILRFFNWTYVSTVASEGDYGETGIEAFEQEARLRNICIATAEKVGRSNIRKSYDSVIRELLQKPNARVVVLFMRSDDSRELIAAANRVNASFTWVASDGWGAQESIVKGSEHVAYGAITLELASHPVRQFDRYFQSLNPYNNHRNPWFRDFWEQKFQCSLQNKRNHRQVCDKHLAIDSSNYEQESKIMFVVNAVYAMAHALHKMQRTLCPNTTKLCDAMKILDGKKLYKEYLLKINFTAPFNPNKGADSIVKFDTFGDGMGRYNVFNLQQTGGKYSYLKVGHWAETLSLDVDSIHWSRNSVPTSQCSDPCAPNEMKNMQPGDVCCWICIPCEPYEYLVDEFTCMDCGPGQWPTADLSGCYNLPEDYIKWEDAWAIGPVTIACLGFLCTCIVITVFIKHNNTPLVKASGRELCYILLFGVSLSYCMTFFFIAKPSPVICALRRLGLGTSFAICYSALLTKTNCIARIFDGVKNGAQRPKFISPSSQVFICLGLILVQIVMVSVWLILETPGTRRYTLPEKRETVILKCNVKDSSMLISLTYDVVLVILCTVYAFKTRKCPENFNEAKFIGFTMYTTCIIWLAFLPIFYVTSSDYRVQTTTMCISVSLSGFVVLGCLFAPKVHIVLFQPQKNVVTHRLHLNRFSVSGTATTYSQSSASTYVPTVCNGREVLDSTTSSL

In the case of `COC(=O)[C@@H](CCSC)NC(=O)[C@H](CC(C)C)NC(=O)CNC(=O)[C@H](Cc1ccccc1)NC(=O)[C@H](Cc1ccccc1)NC(=O)[C@@H]1CCCN1C(=O)[C@H]1CCCN1C(=O)[C@@H]1CCCN1C(=O)[C@H](CCCCNC(=O)OCc1ccccc1)NC(=O)[C@@H]1CCCN1C(=O)[C@H](CCCN=C(N)N)NC(=O)OCc1ccccc1`, the Activity in assay [1] and in assay [2] was less than 2 dose ratio each time. In [3], this compound had an SP of 0.004%.

For the compound `COC(=O)[C@@H](CCSC)NC(=O)[C@H](CC(C)C)NC(=O)CNC(=O)[C@H](Cc1c[nH]c2ccccc12)NC(=O)[C@@H](Cc1c[nH]c2ccccc12)NC(=O)[C@H](CCC(N)=O)NC(=O)[C@H](CCC(N)=O)NC(=O)[C@@H]1CCCN1C(=O)[C@H](CCCCN)NC(=O)[C@@H]1CCCN1C(=O)[C@@H](N)CCCN=C(N)N`, the Activity in assay [4] and in [5] was less than 2 dose ratio throughout. The SP in [3] is less than 0.0001%.

Consider `CSCC[C@@H](NC(=O)[C@H](CC(C)C)NC(=O)CNC(=O)[C@H](Cc1c[nH]c2ccccc12)NC(=O)[C@@H](Cc1c[nH]c2ccccc12)NC(=O)[C@H](CCC(N)=O)NC(=O)[C@H](CCC(N)=O)NC(=O)[C@@H]1CCCN1C(=O)[C@H](CCCCNC(=O)OCc1ccccc1)NC(=O)[C@@H]1CCCN1C(=O)[C@H](CCCN=C(N)N)NC(=O)OCc1ccccc1)C(=O)O`, for which the Activity in assay [6] was determined as 18 dose ratio; in [7], 1.8 dose ratio; in assay [8], 1.1 dose ratio; in [9], 14.6 dose ratio. The SP in assay [3] turned out to be 0%.

For `CSCC[C@@H](NC(=O)[C@H](CC(C)C)NC(=O)[C@@H](Cc1c[nH]c2ccccc12)NC(=O)C(Cc1ccccc1)NC(=O)[C@@H](Cc1c[nH]c2ccccc12)NC(=O)[C@H](CCC(N)=O)NC(=O)[C@H](CCC(N)=O)NC(=O)C1CCCN1C(=O)[C@H](CCCCN)NC(=O)C1CCCN1C(=O)[C@@H](N)CCCN=C(N)N)C(=O)O` (stereo in doubt), the Activity in assay [10] turned out to be 6.3 dose ratio; in [13] it was 3.4 dose ratio; in assay [15] it was 5.3 dose ratio; in assay [18], 4.3 dose ratio. Besides, the Change in amplitude response was -62% in assay [11]; 21% in assay [12]; -100% in assay [14]; -20% in [16]; 16% in [17].
